Published values pooled from the literature.
Compare with care: the assays were run in different laboratories.
SLCO2B1: Solute carrier organic anion transporter family member 2B1 (SLCO2B1, Homo sapiens, UniProt O94956)
CDK7 with cyclin H: Cyclin-dependent kinase 7, with cyclin H (CDK7, Homo sapiens, UniProt P50613)
HDAC6: Protein deacetylase HDAC6 (HDAC6, Homo sapiens, UniProt Q9UBN7)
ACSL4: Long-chain-fatty-acid--CoA ligase 4 (ACSL4, Homo sapiens, UniProt O60488)

CCc1oc2ccccc2c1C(=O)c1cc(Br)c(O)c(Br)c1
IC50 (SLCO2B1; transporter uptake; inhibitor; radiometric): 209 nM

Cc1cc(S(=O)(=O)NCCO[C@H]2CC[C@H](CN3CCC(c4ccn5c(N6CCC(=O)NC6=O)cnc5c4)CC3)CC2)ccc1Nc1ncc2cc(Cl)c(=O)n(C3CCCC3)c2n1
IC50 (CDK7 with cyclin H; enzyme activity; inhibitor; radiometric): 3800 nM

O=C(NO)c1ccc(CN2CCN(c3cccc4cc(S(=O)(=O)c5cccc(F)c5)cnc34)CC2)c(F)c1
IC50 (HDAC6; enzyme activity; inhibitor; fluorescence): 540 nM

O=C(COc1ccc(C2CCC(=O)NC2=O)cc1)NCCCCCCN1CCc2c(c3ccccc3n2Cc2ccc(C(=O)NO)cc2)C1 (stereo not shown)
IC50 (HDAC6; enzyme activity; inhibitor; fluorescence): 25 nM

CN1C(=O)SC(Cc2ccc(OCCN(C)c3ccccn3)cc2)C1=O (stereo not shown)
IC50 (ACSL4; enzyme activity; inhibitor): 4500 nM

CN(C)C(=O)c1cc2cnc(Nc3ccc(-c4cccc5c(=O)cc(N6CCOCC6)oc45)cc3)nc2n1C1CCCC1
IC50 (CDK7 with cyclin H; enzyme activity; inhibitor): > 10000 nM

COc1ccc(N(Cc2nc(-c3ccc(F)cc3)cs2)C(=O)CCCCCC(=O)NO)cc1
IC50 (HDAC6; enzyme activity; inhibitor): 3.5 nM

CN(CCOc1ccc(CC2SC(=O)NC2=O)cc1)c1ccccc1 (stereo not shown)
IC50 (ACSL4; enzyme activity; inhibitor): 400 nM

CNS(=O)(=O)c1ccc(Nc2ncc(C(F)(F)F)c(N3CCC(C)(O)CC3)n2)c(C)c1
IC50 (CDK7 with cyclin H; enzyme activity; inhibitor; radiometric): 1970 nM

COC(=O)CCCc1ccc(OCCN(C)c2ccccc2)cc1
IC50 (ACSL4; enzyme activity; inhibitor): > 50000 nM

COc1ccc(N(Cc2csc(-c3ccccc3)n2)C(=O)CCCCCC(=O)NO)cc1
IC50 (HDAC6; enzyme activity; inhibitor): 2.7 nM

CNS(=O)(=O)c1ccc(Nc2ncc(C(F)(F)F)c(N3CCCC(C)(O)C3)n2)c(C)c1 (stereo not shown)
IC50 (CDK7 with cyclin H; enzyme activity; inhibitor; radiometric): 2510 nM

CCc1oc2cc(F)ccc2c1C(=O)c1cc(Br)c(O)c(Br)c1
IC50 (SLCO2B1; transporter uptake; inhibitor; radiometric): 749 nM

COC(=O)/C=C/c1ccc(OCCN(C)C(=O)c2ccccc2)cc1
IC50 (ACSL4; enzyme activity; inhibitor): 380 nM

CNS(=O)(=O)c1ccc(Nc2ncc(C(F)(F)F)c([C@H]3CC[C@@](C)(O)CC3)n2)c(C)c1
IC50 (CDK7 with cyclin H; enzyme activity; inhibitor; radiometric): 7260 nM

COC(=O)/C=C/c1ccc(OCCN(C)C(=O)c2ccc(C3(C(F)(F)F)N=N3)cc2)cc1
IC50 (ACSL4; enzyme activity; inhibitor): 24400 nM

O=C(NO)c1ccc(Cn2cnc3c(Nc4ccc(F)c(Cl)c4)ncnc32)cc1
IC50 (HDAC6; enzyme activity; inhibitor; fluorescence): 6.17 nM

CCc1ccc(C(=O)COc2ccc(CC3SC(=O)NC3=O)cc2)nc1 (stereo not shown)
IC50 (ACSL4; enzyme activity; inhibitor): 6000 nM

O=C1CCC(N2C(=O)c3cccc(NCC(=O)OCCCCc4cn(CCCCCCN5CCc6c(c7ccccc7n6Cc6ccc(C(=O)NO)cc6)C5)nn4)c3C2=O)C(=O)N1 (stereo not shown)
IC50 (HDAC6; enzyme activity; inhibitor; fluorescence): 47 nM

COc1ccc(Nc2ncnc3c2ncn3Cc2ccc(C(=O)NO)cc2)cc1
IC50 (HDAC6; enzyme activity; inhibitor; fluorescence): < 2 nM

O=C(/C=C/c1ccc(O)c(O)c1)O[C@H]1[C@H](O)[C@@H](O)[C@H](OCCc2ccc(O)c(O)c2)O[C@@H]1CO
IC50 (3-hydroxy-3-methylglutaryl-coenzyme A reductase (HMGCR, Homo sapiens, UniProt P04035); enzyme activity; inhibitor; absorbance): 73500 nM

CN(CCOc1cccc(CC2SC(=O)NC2=O)c1)c1ccccc1 (stereo not shown)
IC50 (ACSL4; enzyme activity; inhibitor): 10100 nM

CN(CCCCCCNC(=O)CNc1cccc2c1C(=O)N(C1CCC(=O)NC1=O)C2=O)Cc1cn(Cc2ccc(C(=O)NO)cc2)c2ccccc12 (stereo not shown)
IC50 (HDAC6; enzyme activity; inhibitor; fluorescence): 26 nM

CCC(CC)COC(=O)[C@H](C)N[P@](=O)(OC[C@H]1O[C@@](C#N)(c2ccc3c(N)ncnn23)[C@H](O)[C@@H]1O)Oc1ccccc1
IC50 (Liver carboxylesterase 1 (CES1, Homo sapiens, UniProt P23141); enzyme activity; inhibitor; absorbance): 36200 nM

CN1CCC(CNc2ccc3ncc(-c4cccc(OC(F)(F)F)c4)n3n2)CC1
IC50 (5-hydroxytryptamine receptor 1B (HTR1B, Homo sapiens, UniProt P28222); cAMP; agonist): 95 nM
